Test results published in the EternaBench riboswitch data.

System: MS2 coat protein
Assay: apparent Kd, MS2 coat protein; higher = weaker binding; RNA-MaP array; FMN 200 µM where present
In short: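 Designs on Illumina sequencing-chip clusters, transcribed by stalled E. coli RNA polymerase, were exposed to SNAP-549-labelled MS2 coat protein in doubling steps from 0.7 or 1.5 nM up to 3 µM, without and then with constant ligand. The buffer held 100 mM Tris-HCl pH 7.5, 80 mM KCl, 4 mM MgCl2, BSA, DTT, yeast tRNA and Tween-20. Apparent Kd values are medians of filtered per-cluster binding-curve fits to green signal normalised to red-channel RNA signal and control-cluster median Fmax.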

[1] = designed as: OFF switch for flavin mononucleotide, no ligand
[2] = ligand present: flavin mononucleotide, designed as: OFF switch for flavin mononucleotide
[3] = designed as: ON switch for flavin mononucleotide, no ligand
[4] = ligand present: flavin mononucleotide, designed as: ON switch for flavin mononucleotide

| Sequence | apparent Kd [1] | apparent Kd [2] | apparent Kd [3] | apparent Kd [4] |
| --- | --- | --- | --- | --- |
| AAAACGUGAGGAUAUCCAAUAUAUGACAUGAGGAUCACCCAUGUUUCCACUCGUACCUCCGGAGAAGGCACUUUUU | 54.6 nM | 44.9 nM |  |  |
| GUAUGAGCGAUAGGAUAUACUGAGAUUGAAUGGGUAGAAGGAUUUCUUGUGGGAAAGACAUGAGGAUCACCCAUGUCGCGGACC |  |  | 299 nM | 176 nM |
| AGCUACGUUUCGUAGCAGUGUCAUCGAGAAGGCCUUAUUACAUGAGGAUCACCCAUGUAUGCAUGGGAGGAUAUCGAUGAUACA |  |  | 13.9 nM | 5.25 nM |
| UCCUUGUCCUGAGGAUAUCCGUGGUUACCUAAAGGAGAAGGCAGGACAUGAGGAUCACCCAUGUACCCAGAAAACGUGCAGAGU | 234 nM | 126 nM |  |  |
| UAUAUAUAGUAAGGAUAUGUAUAUAUUUUAUCAACAGAAGGUACUGACAUGAGGAUCACCCAUGUUUUAGUGUGGGCAUGUAGA | 68.7 nM | 70.8 nM |  |  |
| AAAACAUGAGGAUCACCCAUGUAAAGAUCGGUUAAUAAAAGUGAGGAUAUACUAAAUUUUAUAUAGUAGAAGGCACUGGGUACA |  |  | 22.9 nM | 30.1 nM |
| CGUUAAUCCUAGGAUAUGCUAGACGAAAGUCUAGCAGAAGGAGGAACAUGAGGAUCACCCAUGUGUCCUAAACG | 16.8 nM | 26.7 nM |  |  |
| GCACGGUAUGUAGGAUAUGCAUAGCAUUGCUAUGCAGAAGGACAUGAGGAUCACCCAUGUAUGUAUUCCAUACUAAUCCCGUGC | 5.89 nM | 5.79 nM |  |  |
| GUUGCGUUUGUGAGGAUAUGCUGUUCCUUGGUUCGGCAGAAGGCACAUGAGGAUCACCCAUGUGGUGUCGUUCC | 15.5 nM | 28.7 nM |  |  |
| AGUGCCUCGAGAGGAUAUUACAUGAGGAUCACCCAUGUAACAGAGGUGGAAACACCUCUGAAAUGUAAGAAGGCUCGAGGCACA | 19.2 nM | 31.2 nM |  |  |
| GCACUGACAGGAUAUACAUGAGGAUCACCCAUGUGACCCUUAUAGUACUCGCGUACUGGUAGAAGGGUCUGUGC | 78.8 nM | 558 nM |  |  |
| CGAGCUGCUGUGAGGAUAUACCUAUGGAUGCGUGGGUAGAAGGCACAUGAGGAUCACCCAUGUCCUGCAGCUCG | 42.1 nM | 241 nM |  |  |
| AGUAACAGAGGAUAUACUAUUUUAUGUGUUUGUUAUUUUAAACAUGAGGAUCACCCAUGUAGAAGGCUGAAUAA | 21.8 nM | 24.1 nM |  |  |
| UUGACGGCAGGAUAUACAUGAGGAUCACCCAUGUAAAUUUUUCGUUUAACUUGAAUGUGUAGAAGGGCCAAAAC | 22.7 nM | 19.5 nM |  |  |
| UAUAUAAUAAGAGCUGGCUCUAAAACAUGAGGAUCACCCAUGUAGGAUAUCAGCACGAUAAGUGCUGAGAAGGACAACCAGCUC | 16.3 nM | 17.3 nM |  |  |
| CACGUCCACACAGGAUAUGCUGGACUUUGUCCAGCAGAAGGGUGAAAACAUGAGGAUCACCCAUGUAGGACGUGUAUAUUUAAU |  |  | 488 nM | 43 nM |
| GUCAUGUCAGGAUAUGCUUAUGGUGGGUGCUCAGACAUGAUGCAGAAGGGACAUGAGGAUCACCCAUGUACUGU | 35.8 nM | 60.9 nM |  |  |
| ACGUAUCGUGUAGGAUAUGACACAGGAAACUGGUCAGAAGGACAUGAGGAUCACCCAUGUAGAGUAUGUUAGGAUGACGUAUGC | 43 nM | 261 nM |  |  |
| UUAAGUCAUGUAGGAUAUCCGAGGCGAAGCGUUGGAGAAGGACAUGAGGAUCACCCAUGUUCUAGCGUCUGAGUACAGAUGCAA | 22.7 nM | 33.7 nM |  |  |
| AUUAUUUAUAGUUAUUGGUAAUUGACAGAAGGUGAAAGUGUCACAUGAGGAUCACCCAUGUUCUUCAAGGAUAUGUUGGUUUAC |  |  | 37.6 nM | 8.4 nM |
| ACUGGUCGAGGAUAUACAUGAGGAUCACCCAUGUCGAUCAACCAGCGAUAGCUGGAAUGUAGAAGGCGACCAGU | 200 nM | 446 nM |  |  |
| ACAUGAGGAUCACCCAUGUGGACAUAGGAUAUUGGUGAUCAGGCGUGUUAUACAGGAUAGGUCUGCGAGAAGGGUGUGCGUUGC |  |  | 406 nM | 218 nM |
| GUAGAGUAGUGAGGAUAUACGAGUACGAUAGUACGGCGAUCCAUUAAUACAUGAGGAUCACCCAUGUAGAAGGCACUUCUCUAC | 6.6 nM | 84 nM |  |  |
| GGAGCUCAGAUUAACAUGAGGAUCACCCAUGUCUUUUGACAUGAGGAUAUGGAUCCUAAUUGGAUCCAGAAGGCAUGGAGCUCC |  |  | 1590 nM | 126 nM |
| UUAUAUAGUGUGAGGAUAUGCUGGUCCUUGGAUCAGCAGAAGGCACAUGAGGAUCACCCAUGUAGUUUAUUUUA | 29 nM | 129 nM |  |  |
| GCUAGUAUUGCAGGAUAUUGAUAUUAAUUAUGGCAAGAAGGGCAUUACAUGAGGAUCACCCAUGUUUUCCUUAGUCAUACUAGC | 5.33 nM | 5.39 nM |  |  |
| AAUCUGUGAGGAUAUGGUGAGUAGUGCCUGAGCGCUGCUCACCAGAAGGCACAUGAGGAUCACCCAUGUAUGAA | 31.2 nM | 99.6 nM |  |  |
| UAAUGUAUAUAGGAUAUCUAGCUGGAUACAGCUAGAGAAGGAUGUACAUGAGGAUCACCCAUGUAAAUCGAUCA | 23.2 nM | 55.7 nM |  |  |

| Sequence | apparent Kd [1] | apparent Kd [2] | apparent Kd [3] | apparent Kd [4] |
| --- | --- | --- | --- | --- |
| GGGAUGCUAGGAUAUACAUCGGGCUCCAGGAUGUUCCGGGAACAUGAGGAUCACCCAUGUAGAAGGAGCUAAAG | 67.9 nM | 53.5 nM |  |  |
| UGCCUGAGUCGAGGAUAUUAUGGAUCCUCUAAUACAUGAGGAUCACCCAUGUAAUUAAUUAUACAUGAGAAGGUGACUCAGGCU |  |  | 529 nM | 488 nM |
| GUCGAAGCUGUACCAGUCGACGGUCAGGAUAUACAUGAGGAUCACCCAUGUGCUAUUGAUACUAUGUAGAAGGGACCCACCGCA | 10.7 nM | 11.2 nM |  |  |
| GGUUGUCAUAGUCAUCCUUUACGUACAUGAGGAUCACCCAUGUAGGAUAUGCUACUCAAAGAGUAGCAGAAGGGCGUGUGUCUU | 23.1 nM | 25.5 nM |  |  |
| GAACGAUUGCCUACAUGAGGAUCACCCAUGUGGCUGACAAGCAGAAGGGCGGGUUUCAUUCUCCCGUAGGAUAUGCGCGUUCCA |  |  | 6.89 nM | 5.14 nM |
| AGCACGAAAGUGCAACGAUGUACGAGAAGGACAUGAGGAUCACCCAUGUUGCUGUAACAGCACAUGUAGGAUAUCGUACAUCGA | 166 nM | 180 nM |  |  |
| UUAUUAGCAGGAUAUAUCCGGGAUAACAUGAGGAUCACCCAUGUGACCGCUUGAUAUCCUAUAGAAGGGCUUUAUU | 19.9 nM | 31.4 nM |  |  |
| UCUACAUAGAUUCAUCAAUACAGUAAGGAUAUGAGAUACAUGAGGAUCACCCAUGUGCAUGUGAAUUAGAAGGUACAAUUAACU | 15.7 nM | 12.8 nM |  |  |
| UGGACUGGGCAGAAGGGACAUGAGGAUCACCCAUGUCUUGGGCUACUUCAGUCAGGAUAUGCCCAAUAAAUAUCCGUGCAUCAA | 13.3 nM | 67.1 nM |  |  |
| CGAUUUUAUAGAGGAUAUGUUUAACAUGAGGAUCACCCAUGUGAGGUGGAAAUAUUUAAUUACAUACAGAAGGCUAUACAAUCG | 234 nM | 180 nM |  |  |
| GUUGCUAUCGGAGGAUAUUCAUACCGGAAACGGACAUGAGGAUCACCCAUGUCGCGAAAGCGUUGGGAGAAGGCCGAUAGCAAC |  |  | 248 nM | 21.4 nM |
| CACGUCAGGAAACGGAGCGGCCAACAUGAGGAUCACCCAUGUGAGGAUAUGCCUACUAAAAGUAGGCAGAAGGCACAGAAGGCA | 38.2 nM | 160 nM |  |  |
| CACAUGGUUACAGGAUAUGUUAGGUUGCAGUUGAUUGGUUAUUAAAAUAUUACAGAAGGGUAAGACAUGAGGAUCACCCAUGUG |  |  | 175 nM | 97.5 nM |
| UUACAUACAAAGUUACAUGAGGAUCACCCAUGUUUAUUGGGAAGAAGGGUAACAUUAUUAAAUAUAUAGGAUAUUUCACAAUUG |  |  | 558 nM | 359 nM |
| AGUGUGUGGCAGGAUAUGCUAUUAAUUGGUGAAGCAGAAGGGUCUACAUGAGGAUCACCCAUGUAAGCGGUUGA | 39.7 nM | 190 nM |  |  |
| UGAUCUAUGUAGAAGGCCCAUAUCUAUAUUUAGGGAGGAUAUACAUGAGGAUCACCCAUGUAUAGAGCUAGUGGACUGGUCAGC | 48 nM | 69.4 nM |  |  |
| ACCAUUUACUAAUCCUCUAUACAUGAGGAUCACCCAUGUUUUGAGGAUAUCAUCGUUCGCCGCGUUGAGAAGGCAAAACAUUCG | 18.7 nM | 52.9 nM |  |  |
| AGGUAACAUGAGGAUCACCCAUGUCAGGAUAUCAGUAAGAUGAGAAUAGAGUAGAGUAUGAGAAGGGACUAUAU | 43.6 nM | 32.3 nM |  |  |
| CUUCUGUCAGGAUAUGCGAAUCACCACUGGGUCAGCGGUGAGCAGAAGGGACAUGAGGAUCACCCAUGUAAAGU | 40.5 nM | 171 nM |  |  |
| CGCUAAGAGAACGAUACGAGAAGACAUGAGGAUCACCCAUGUAGAAGGACAACGGAAUAAACGUUGUAGGAUAUACAUUUAGCG | 16.9 nM | 19.8 nM |  |  |
| GUUGCUAUCGGAGGAUAUUCAUACCGGAAACGGACAUGAGGAUCACCCAUGUGCGGAAACGCUUGGGAGAAGGCCGAUAGCAAC |  |  | 210 nM | 22.1 nM |
| GGUCGUCACAUGAACAUGAGGAUCACCCAUGUAACUAGACAUGAGGAUAUGGAUCCUAAUUGGAUCCAGAAGGCAUGGACGACC |  |  | 203 nM | 31.2 nM |
| GACCCAAAUGAGAAGGUGUGUAUAAAUUAUAUACAAGGAUAUCGGUCGAGCGUGUUGACAUGAGGAUCACCCAUGUUGUGGGUU |  |  | 57.1 nM | 25.7 nM |
| AUCAUGUCAGGAUAUAUGACAUGGCUCUUCGGAGCAAGCUCAUAGAAGGGACAUGAGGAUCACCCAUGUAGAGC | 22.7 nM | 30.5 nM |  |  |
| UCGGCGCGAGGAUAUACGUUUGCUUUUUAGGGUCGUGGCGUACAUGAGGAUCACCCAUGUAGAAGGCGCGCCGC | 16.9 nM | 52.7 nM |  |  |
| CUGGUUAGUCAGGAUAUCGUGUGGGUAAUUGUACGAGAAGGGACGACAUGAGGAUCACCCAUGUGGUCUUUGGG | 24.8 nM | 56.2 nM |  |  |
| AGAAACUAGGAGAAGGACAUAUGACCAAGACGAAACAUGAGGAUCACCCAUGUAGGAUAUCCUAGUUUCAGGAUCGUGAGAUCA | 5.47 nM | 7.97 nM |  |  |
